HCT116 bCat-KO: beta-catenin-lacking colon tumor cell growth suppression. viability, % at 10 µM. AID 818. HCT116 beta-catenin knockout viability, CellTiter-Glo, 60 h; stronger effect = lower value. actives 1.5% (n = 140,000);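 active = viability at or under a set limit, the compound median less 4 SD, cut at about 6% in these data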;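 note: 0% = Hyamine 1622 control at 20 µM and 100% = untreated cell control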
HUVEC inhibit: human endothelial cell proliferation inhibition. HUVEC proliferation, CellTiter-Glo luminescence, 72 h; stronger effect = lower value. viability, % at 10 µM (by protocol). actives 1.1% (n = 86,000);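 active = viability at or below 30%; inactive = viability above 30%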;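 note: 100% = median luminescence of DMSO-only cell control wells on each plate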
HCT116 PTEN-null: suppresses growth of cells with PTEN deletion | HCT116 PTEN-null viability, CellTiter-Glo, 60 h; stronger effect = lower value | viability, % at 10 µM | actives 1.2% (n = 140,000);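 active = viability at or below a set limit, 4 SD under the median of all tested compounds, cut at about 3.7% in these data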;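 note: PTEN knockout HCT116 line with beta catenin targeted HCT116 as companion control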
H69AR inhibit: blocks growth of human H69AR lung tumor cells; H69AR lung tumor viability, ATP luminescence, 72 h; stronger effect = lower value; viability, % at 10 µM; actives 6% (n = 85,000);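 active = viability at or below 40%; inactive = viability above 40%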;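 note: multidrug resistant small cell line overexpressing MRP-1 efflux transporter; 100% = mean luminescence of untreated control wells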
Fibroblast inh: blocks proliferation of human lung fibroblasts; viability, % at 10 µM; AID 719; LL 47 human lung fibroblast viability, ATP luminescence; stronger effect = lower value; actives 1.1% (n = 85,000);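 active = viability at or below 50% in the single dose screen; inactive = viability above 50%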;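 note: compound exposure lasted 72 h before the ATP readout; 100% = median luminescence of untreated cell-only wells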
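Material: human LL 47 lung fibroblast cells; quantity: 1,150 cells/well; medium: IMEM plus 15% FBS; doses: 0.1% DMSO in all compound wells; timing: overnight attachment after seeding, then 72 h compound exposure at 37 °C; detection: CellTiter-Glo luminescence; measure: % viability of median cell-only signal; controls: cell-only wells, no compound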
Numbers without * were called inactive; / = no result given. The full list was thinned out, with hits kept by preference.

SMILES	HCT116 bCat-KO	HUVEC inhibit	HCT116 PTEN-null	H69AR inhibit	Fibroblast inh
Cc1ccc(NC(=O)CSC(N)=O)cc1Cl	74	59	62	18*	98
Cc1ccc(S(=O)(=O)N(C(=O)c2ccncc2)c2ccc(OC(=O)c3ccncc3)c3ccccc23)cc1	9	/	6	/	/
COc1cc2c(cc1NC(=O)CN1CCN(S(=O)(=O)c3ccccc3F)CC1)oc1ccccc12	78	40	75	40*	67
CN1CCN(Cc2nc3c(c(=O)[nH]c(=O)n3C)n2CCc2ccccc2)CC1	86	89	107	86	100
COc1ccc(NC(=O)c2cc(CN3C(=O)c4ccccc4C3=O)ccc2OC)cn1	94	62	86	17*	/
COc1ccc(NC(=O)CCC(=O)N/N=C/c2ccc([N+](=O)[O-])s2)cc1	1.4*	/	1.1*	/	/
Cc1ccc(-c2noc(CCC(=O)NCCCN3CCN(c4ccc(F)cc4)CC3)n2)cc1	12	75	9	27*	58
CCOC(=O)CSc1nc2sc3c(c2c(=O)[nH]1)CC(C)(CC)OC3 (stereo not drawn)	101	86	116	95	106
CC1CCN(c2nc(/C=C/c3ccccc3)nc3ccccc23)CC1	76	/	84	/	/
CCc1cc2cc(C)ccc2nc1SCC(=O)Nc1cc(C)on1	85	85	97	63	93
CCCCCc1c(C)c(C#N)c2nc3ccccc3n2c1-n1ccnc1C	77	/	70	/	/
O=c1[nH]c2cc3c(cc2cc1C(c1nnnn1Cc1ccccc1)N1CCCc2ccccc21)OCO3 (stereo not drawn)	90	53	86	21*	80
Cc1ccc(N(C)C(=O)N2CCN(S(=O)(=O)c3ccc(C)cc3)CC2)cc1	90	101	91	101	96
COc1ccc(-c2nsc3c(N4CCCC4)ncnc23)cc1	98	91	93	66	94
CC(C)Cc1nnc(NC(=O)CCC(=O)N2CCOCC2)s1	101	92	96	103	97
Cn1c(=O)c2c(ncn2CC(O)CO)n(C)c1=O (stereo not drawn)	102	98	96	97	89
C=CCNc1ncnc2c1ncn2C1OC(CO)C(O)C1O (stereo not drawn)	10	41	13	31*	40*
CCCC(=O)Nc1sc2c(c1C#N)CCCCC2	0.9*	82	1.0*	99	100
CN(C)CCCNCCNC(=O)/C=N\O	98	/	101	/	/
O=C1C(Nc2ccccc2)=C/C(=N/S(=O)(=O)c2cccs2)c2ccccc21	2.0*	/	1.7*	/	/
O=C(Nc1ccc(-c2nc3ccccc3o2)c(O)c1)c1cc(-n2cnnc2)ccc1Cl	82	95	61	21*	99
Cn1c(N)c(C(=O)Nc2ccc3ccccc3c2)sc1=S	30	/	40	/	/
Cc1cc(C)c2cc3c(N)c(C(=O)N4CCc5ccccc5C4)sc3nc2c1	93	/	97	/	/
Cc1nn(-c2ccccc2)c2c1C1(C(=O)N3c4c(cccc41)C(C)CC3(C)C)C(C#N)=C(N)O2 (stereo not drawn)	81	77	77	39*	100
CCOC(=O)C1=C(C)N(CCCC(=O)O)C(=O)NC1c1ccc([N+](=O)[O-])cc1 (stereo not drawn)	101	/	96	/	/
SMILES	HCT116 bCat-KO	HUVEC inhibit	HCT116 PTEN-null	H69AR inhibit	Fibroblast inh
Cc1ccc(C)c(N2CCN(C(=O)c3ccc(Cn4c(=O)[nH]c5ccccc5c4=O)cc3)CC2)c1	8	37	10	7.5*	93
COc1ccc(N/C(N)=N/c2nc(CSc3ccc(Cl)cc3)cc(=O)[nH]2)cc1	78	54	75	16*	94
CCOC(=O)c1c(C)[nH]c(C(=O)OC/C(O)=C(\C#N)c2nc3ccccc3[nH]2)c1C	87	9.2*	79	57	112
COc1ccc(C(=O)N(Cc2ccccc2)Cc2cc3cc4c(cc3[nH]c2=O)OCCO4)cc1	98	28*	95	18*	42*
CCOc1cc(NC(=O)c2ccco2)c(OCC)cc1NC(=O)COc1ccccc1C	/	62	/	20*	57
CCOc1cc(/C=C2/C(=O)ON=C2C)ccc1OCc1ccc(F)cc1	89	/	71	/	/
COc1ccccc1NC(=O)COc1ccc(/C=N/NC(=O)CSCc2ccc(Cl)cc2)cc1	3.2*	/	2.2*	/	/
COC(=O)c1cccc(NC(=O)CN2CCN(c3ccc(OC)cc3)CC2)c1	101	99	98	90	99
Cc1ccc(NC(=O)c2cc(-c3ccc(C)o3)nc3ccccc23)cc1	57	94	46	32*	90
COc1ccccc1NC(=O)CNS(=O)(=O)c1ccccc1	93	99	95	88	97
C#CCSc1nnc(CSc2nc3ccccc3s2)n1-c1ccccc1	81	80	83	3.0*	89
N#C/C(=C/c1ccc(-c2ccc(C(=O)O)c(Cl)c2)o1)C(=O)NCC1CCCO1 (stereo not drawn)	89	/	105	/	/
O=C(COC(=O)/C=C/c1cccs1)NC(c1ccccc1)c1ccccc1	96	/	100	/	/
Cc1ccc(C)c(S(=O)(=O)C(C#N)c2nc3ccccc3nc2N2CC(C)OC(C)C2)c1 (stereo not drawn)	74	70	78	39*	86
O=C(Nc1ccccc1)c1ccc(-c2ccc(Br)cc2)o1	89	73	95	69	106
COc1ccc(C2c3ccc4ccccc4c3Oc3ncn4nc(Cc5ccccc5)nc4c32)cc1OC (stereo not drawn)	84	/	71	/	/
CCc1c(C)c(C#N)c2nc3ccccc3n2c1NCCN(C)C	89	103	102	50	104
CCOC(=O)N1CCN(C(=O)CSc2nc(-c3cccc(C)c3)ns2)CC1	95	116	84	60	105
O=C(/C=C/c1cccc([N+](=O)[O-])c1)NC(=S)Nc1cccc(NC(=O)c2ccccc2Cl)c1	11	/	2.8*	/	/
CCn1cc([N+](=O)[O-])c(C(=O)Nc2ccn(Cc3ccccc3F)n2)n1	96	/	97	/	/
O=C(N/N=C/c1c(Cl)cccc1Cl)c1ccc(F)cc1	98	/	92	/	/
Cn1cc(C(=O)c2ccc(Cl)cc2Cl)cc1C(=O)N/N=C(\N)COc1ccccc1	17	86	18	33*	82
CCOC(=O)NCc1cc(-c2nn(C)c(=O)c3ccccc23)ccc1C	57	91	69	60	94
COc1ccc(-c2cc(C(=O)N3CC4(C)CC3CC(C)(C)C4)no2)cc1 (stereo not drawn)	44	86	38	83	104
CCn1c(SCC(=O)OC)nc2sc3c(c2c1=O)CCC3	106	/	113	/	/
COCCN(CCOC)S(=O)(=O)c1ccc(C(=O)Nc2nnc(C)o2)cc1	93	/	102	/	/
CC(=O)Nc1cccc(C(=O)/C=C/c2ccc(N(C)C)cc2)c1	56	/	58	/	/
COc1cccc(N(C(=O)c2ccco2)c2nc(-c3sc(NC(=O)c4ccco4)nc3C)cs2)c1	3.8*	/	6	/	/
CCCCC(CCC(=O)Nc1nccs1)C(=O)O (stereo not drawn)	111	100	103	97	103

Bioassay records: PubChem BioAssay, SRMLSC
